Laboratory results published in ChEMBL document CHEMBL3352559, “Synthesis and pharmacological investigation of aralkyl diamine derivatives as potential triple reuptake inhibitors” (Eur J Med Chem, 2014).

Legend:
[1] = biological target: T1, Sodium-dependent noradrenaline transporter (Homo sapiens, UniProt P23975); assay: Inhibition of [3H]-NE uptake in human norepinephrine transporter expressed in HEK293 cells at 10 uM by scintillation counting; format: cell-based
[2] = biological target: T2, Sodium-dependent serotonin transporter (Homo sapiens, UniProt P31645); assay: Inhibition of [3H]-serotonin uptake in human SERT expressed in HEK293 cells at 10 uM by scintillation counting; format: cell-based
Target sequence in this assay (P31645 whole entry, looked up): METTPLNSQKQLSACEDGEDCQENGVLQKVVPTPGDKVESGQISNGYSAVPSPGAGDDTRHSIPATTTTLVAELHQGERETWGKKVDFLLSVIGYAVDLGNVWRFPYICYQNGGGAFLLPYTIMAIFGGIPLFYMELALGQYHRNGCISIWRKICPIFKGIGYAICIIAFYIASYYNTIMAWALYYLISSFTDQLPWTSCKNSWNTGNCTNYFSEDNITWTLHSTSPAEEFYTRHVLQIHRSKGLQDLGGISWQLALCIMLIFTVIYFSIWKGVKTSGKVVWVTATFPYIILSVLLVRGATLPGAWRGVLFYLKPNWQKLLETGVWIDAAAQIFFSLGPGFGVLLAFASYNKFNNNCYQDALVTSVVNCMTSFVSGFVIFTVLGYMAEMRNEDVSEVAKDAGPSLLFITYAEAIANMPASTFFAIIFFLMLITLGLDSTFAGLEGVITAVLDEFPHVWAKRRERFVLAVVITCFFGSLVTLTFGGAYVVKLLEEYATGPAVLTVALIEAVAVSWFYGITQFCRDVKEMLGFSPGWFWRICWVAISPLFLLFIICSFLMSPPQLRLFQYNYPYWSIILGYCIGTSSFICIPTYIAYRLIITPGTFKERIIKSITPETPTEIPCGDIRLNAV

[3] = biological target: T3, Sodium-dependent dopamine transporter (Homo sapiens, UniProt Q01959); assay: Inhibition of [3H]-DA uptake in human dopamine transporter expressed in CHO cells at 10 uM by scintillation counting
T3 sequence (Q01959 whole entry): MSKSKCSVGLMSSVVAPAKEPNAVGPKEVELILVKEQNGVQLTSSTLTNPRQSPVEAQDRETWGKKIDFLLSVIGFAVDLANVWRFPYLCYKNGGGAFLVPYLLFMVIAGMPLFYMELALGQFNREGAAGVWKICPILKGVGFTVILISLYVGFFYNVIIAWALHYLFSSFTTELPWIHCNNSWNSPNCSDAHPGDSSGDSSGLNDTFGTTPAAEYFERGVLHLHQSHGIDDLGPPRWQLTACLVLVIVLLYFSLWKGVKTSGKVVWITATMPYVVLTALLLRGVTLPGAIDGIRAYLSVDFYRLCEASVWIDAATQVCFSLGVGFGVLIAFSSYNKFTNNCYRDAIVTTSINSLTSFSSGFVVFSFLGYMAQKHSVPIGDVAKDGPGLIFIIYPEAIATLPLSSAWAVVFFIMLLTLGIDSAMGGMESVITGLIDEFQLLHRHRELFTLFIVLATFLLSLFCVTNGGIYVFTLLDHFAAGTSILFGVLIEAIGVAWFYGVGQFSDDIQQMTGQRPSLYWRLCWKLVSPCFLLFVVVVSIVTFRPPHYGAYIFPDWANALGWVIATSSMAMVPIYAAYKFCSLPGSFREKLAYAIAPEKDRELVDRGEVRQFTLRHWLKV

[4] = biological target: T3, Sodium-dependent dopamine transporter; assay: Inhibition of [3H]-DA uptake in human dopamine transporter expressed in HEK293 cells by scintillation counting; format: cell-based
[5] = biological target: T1, Sodium-dependent noradrenaline transporter; assay: Inhibition of [3H]-NE uptake in human norepinephrine transporter expressed in HEK293 cells by scintillation counting; format: cell-based
[6] = system: Rattus norvegicus; assay: Antidepressant activity in po dosed rat assessed as reduction in immobility time by forced swimming test; format: functional, organism-based
How it was run: (§1)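 Male rats dosed orally at 5, 10 or 20 mg/kg alongside vehicle and venlafaxine 30 mg/kg PO groups. 1 h post-dose, each rat placed in a glass cylinder (40 cm × 18 cm) holding 15 cm of 25 ± 1 °C water. Immobility time recorded over a 6 min trial; significant main effects followed by post hoc Fisher's test.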

[7] = system: Rattus norvegicus; assay: Antidepressant activity in rat assessed as reduction in immobility time at 20 mg/kg, po by forced swimming test relative to control; format: functional; how it was run: as §1
[8] = biological target: T2, Sodium-dependent serotonin transporter; assay: Inhibition of [3H]-serotonin uptake in human SERT expressed in HEK293 cells by scintillation counting; format: cell-based
Target sequence in this assay (P31645 whole entry): as the sequence (P31645 whole entry, looked up) above

[9] = system: Rattus norvegicus; assay: Antidepressant activity in rat assessed as reduction in immobility time at 10 mg/kg, po by forced swimming test relative to control; format: functional; how it was run: as §1
[10] = system: Rattus norvegicus; assay: Antidepressant activity in rat assessed as reduction in immobility time at 5 mg/kg, po by forced swimming test relative to control; format: functional; how it was run: as §1
[11] = system: Rattus norvegicus; assay: Toxicity in rat assessed as effect on locomotion at 20 mg/kg, po after 60 mins by spontaneous locomotor test; format: organism-based; design: dose 20 mg/kg, route oral; conditions: in vivo, 1 h
How it was run: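 Rats dosed orally at 20 mg/kg, with vehicle and venlafaxine 30 mg/kg PO as controls; 60 min later placed singly in novel 40×40×50 cm cages under dim light with sound attenuation; activity recorded automatically in 5 min bins over 30 min; mean ± SEM.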

[12] = system: Rattus norvegicus; assay: Antidepressant activity in rat assessed as reduction in immobility time at 30 mg/kg, po by forced swimming test relative to control; format: functional
How it was run: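 Male rats were dosed PO with vehicle or compound. After 1 h each rat was placed in a clear glass cylinder (40 cm tall × 18 cm diameter) holding water at 25 ± 1 °C, 15 cm deep. Immobility time was recorded over a 6 min trial and compared with vehicle. Significant main effects were followed by Fisher's post hoc test.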

[13] = system: Rattus norvegicus; assay: Toxicity in rat assessed as effect on locomotion at 30 mg/kg, po after 60 mins by spontaneous locomotor test; format: organism-based; design: dose 30 mg/kg, route oral; conditions: in vivo, 1 h
How it was run: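 Rats were dosed PO. 60 min later each was placed alone in an unfamiliar 40 cm × 40 cm × 50 cm plastic cage under dim light and sound attenuation. Spontaneous activity was monitored automatically at 5 min intervals for up to 30 min. Results are mean ± SEM versus vehicle.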

T1 sequence (P23975 whole entry): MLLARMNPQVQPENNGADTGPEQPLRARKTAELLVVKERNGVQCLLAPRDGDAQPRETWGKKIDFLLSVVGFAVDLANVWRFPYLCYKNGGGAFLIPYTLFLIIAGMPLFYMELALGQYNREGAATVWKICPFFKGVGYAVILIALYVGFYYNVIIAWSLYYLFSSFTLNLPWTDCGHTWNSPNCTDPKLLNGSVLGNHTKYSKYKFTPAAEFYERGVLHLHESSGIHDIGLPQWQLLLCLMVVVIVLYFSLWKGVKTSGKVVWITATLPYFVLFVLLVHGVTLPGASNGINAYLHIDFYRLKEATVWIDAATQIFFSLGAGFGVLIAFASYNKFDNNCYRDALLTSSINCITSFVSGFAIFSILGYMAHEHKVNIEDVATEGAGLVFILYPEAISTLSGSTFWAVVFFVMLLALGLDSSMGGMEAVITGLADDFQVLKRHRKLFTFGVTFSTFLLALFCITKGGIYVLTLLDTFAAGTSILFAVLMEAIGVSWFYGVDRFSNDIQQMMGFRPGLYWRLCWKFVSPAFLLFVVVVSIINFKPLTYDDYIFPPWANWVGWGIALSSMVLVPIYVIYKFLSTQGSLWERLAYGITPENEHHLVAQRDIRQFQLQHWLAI

Compound	inhibition [1] [%]	inhibition [2] [%]	inhibition [3] [%]	IC50 [5] [µM]	IC50 [8] [µM]	also measured
Cc1ccc(C(CCN(C)C)N2CCOCC2)cc1 (centres undefined)	40.4	39.2	25.8	–	–	–
CN(C)CCC(c1ccc(Cl)c(Cl)c1)N1CCCC1 (centres undefined)	–	–	–	0.206	0.501	IC50 [4]: 0.357 µM; inhibition [6]: Dose-dependent effect; inhibition in vivo at 20 mg/kg [7]: 36%; inhibition in vivo at 10 mg/kg [9]: 25%; inhibition in vivo at 5 mg/kg [10]: 18%; Activity [11]: Non-toxic
C1=C(Cc2ccccc2)CCN(CCC(c2csc3ccccc23)N2CCOCC2)C1 (centres undefined)	79.1	65.4	–	–	–	IC50 [4]: 0.852 µM
CN(C)CCC(c1ccc(F)cc1)N1CCOCC1 (centres undefined)	74.2	50.7	6.4	–	–	–
CN(C)CCC(c1cc2ccccc2s1)N1CCCC1 (centres undefined)	–	–	–	0.495	0.401	IC50 [4]: 0.863 µM
CN(C)CCC(c1ccc(Cl)c(Cl)c1)N1CCNCC1 (centres undefined)	–	–	80.1	0.428	0.399	–
COc1ccc(C(CCN(C)C)N2CCOCC2)cc1 (centres undefined)	29.3	25.9	22.9	–	–	–
CN(C)CCC(c1ccc(F)cc1F)N1CCOCC1 (centres undefined)	19.4	55.6	50.7	–	–	–
CC1CCCN(C(CCN2CCOCC2)c2ccc(Cl)c(Cl)c2)C1 (centres undefined)	35.3	30.5	54.3	–	–	–
CN(CCC(c1ccc(Cl)c(Cl)c1)N1CCOCC1)Cc1ccccc1 (centres undefined)	50.6	35.6	3.4	–	–	–
C1=C(Cc2ccccc2)CCN(CCC(c2csc3ccccc23)N2CCCCC2)C1 (centres undefined)	52.7	–	77.4	–	0.905	–
CN(C)CCC(c1ccc(Cl)cc1)N1CCOCC1 (centres undefined)	52.5	58.5	35.7	–	–	–
CN(CCC(c1cc2ccccc2s1)N1CCOCC1)Cc1ccccc1 (centres undefined)	37.8	30.3	41.9	–	–	–
CN(C)CCC(c1csc2ccccc12)N1CCOCC1 (centres undefined)	–	–	56.8	2.54	1.19	–
Clc1ccc(C(CCN2CCOCC2)N2CCCC2)cc1Cl (centres undefined)	–	–	–	0.0689	0.389	IC50 [4]: 0.238 µM; inhibition [6]: Dose-dependent effect; inhibition in vivo at 20 mg/kg [7]: 34%; inhibition in vivo at 10 mg/kg [9]: 17%; inhibition in vivo at 5 mg/kg [10]: 12%; Activity [11]: Non-toxic
COc1ccc2cc(C(CCN3CC=C(Cc4ccccc4)CC3)N3CCCC3)ccc2c1Cl (centres undefined)	73.5	79.9	79.5	–	–	–
C1=C(Cc2ccccc2)CCN(CCC(c2csc3ccccc23)N2CCNCC2)C1 (centres undefined)	–	73.9	83.9	0.635	–	–
COc1ccc(C(CN(C)C)C2(O)CCCCC2)cc1 (centres undefined) [VENLAFAXINE]	–	–	–	–	–	inhibition in vivo at 30 mg/kg [12]: 14%; Activity [13]: Toxic

Compound	inhibition [1] [%]	inhibition [2] [%]	inhibition [3] [%]	IC50 [5] [µM]	IC50 [8] [µM]	also measured
CN(CCC(c1ccc(F)cc1F)N1CCOCC1)Cc1ccccc1 (centres undefined)	5.3	24.1	46.2	–	–	–
CCOC(=O)C1CCCN(C(CCN2CCOCC2)c2ccc(Cl)c(Cl)c2)C1 (centres undefined)	19	34.9	36.6	–	–	–
CN(C)CCC(c1ccc(Cl)c(Cl)c1)N1CCCCC1 (centres undefined)	–	–	–	0.634	0.546	IC50 [4]: 0.602 µM
COc1ccc2cc(C(CCN(C)Cc3ccccc3)N3CCOCC3)ccc2c1Cl (centres undefined)	49.5	47.3	2.5	–	–	–
C1=C(Cc2ccccc2)CCN(CCC(c2csc3ccccc23)N2CCCC2)C1 (centres undefined)	–	–	–	0.157	0.621	IC50 [4]: 0.325 µM
CN(C)CCC(c1ccc(F)cc1)N1CCCC1 (centres undefined)	68.9	70.2	46.6	–	–	–
CCN(CC)CCC(c1ccc(Cl)c(Cl)c1)N1CCCC1 (centres undefined)	–	76.5	–	0.136	–	IC50 [4]: 0.363 µM
CN(C)CCC(c1ccc(C(F)(F)F)cc1)N1CCCC1 (centres undefined)	77.4	57.6	37.1	–	–	–
CNCCC(c1ccc(F)cc1F)N1CCOCC1 (centres undefined)	–	86.1	42	0.328	–	–
Clc1ccc(C(CCN2CCOCC2)N2CCOCC2)cc1Cl (centres undefined)	4.9	73.8	54.4	–	–	–
CN(C)CCC(c1cc2ccccc2s1)N1CCOCC1 (centres undefined)	–	–	66.8	1.46	0.449	–
CN(C)CCC(c1ccc(F)cc1)N1CCCCC1 (centres undefined)	87.6	62.7	40.1	–	–	–
CN(C)CCC(c1csc2ccccc12)N1CCCC1 (centres undefined)	–	–	–	0.25	0.425	IC50 [4]: 0.986 µM
Clc1ccc(C(CCN2CC=C(Cc3ccccc3)CC2)N2CCCC2)cc1Cl (centres undefined)	–	79.1	–	0.426	–	IC50 [4]: 0.291 µM
Clc1ccc(C(CCN2CCCCC2)N2CCOCC2)cc1Cl (centres undefined)	74	59.9	68.1	–	–	–
COc1ccc2cc(C(CCN(C)C)N3CCCC3)ccc2c1Cl (centres undefined)	–	–	–	0.374	0.338	IC50 [4]: 8.19 µM
CN(C)CCC(c1ccc(C(F)(F)F)cc1)N1CCOCC1 (centres undefined)	83.2	46.2	8.5	–	–	–
